From ChEMBL document CHEMBL3272316, “Oxime ether derivatives, a new class of nonsteroidal antiinflammatory compounds” (J Med Chem, 1977)

What was measured:
Rattus norvegicus [1] = test: Antiinflammatory activity in po dosed rat assessed as inhibition of carrageenan-induced paw edema compound administered 1 hr prior challenge measured 3 hrs post challenge; format: functional
Summary of the method: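 Rats of 180-220 g received oral doses in a series, in 1% tragacanth vehicle, 1 h before intraplantar injection of 0.05 mL of 1% carrageenan. Paw edema was measured at 3 h. ED50 (mg/kg) was derived graphically from the dose-inhibition curve, with 95% confidence limits by Finney's method for some compounds. Amines were tested as hydrochlorides.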

Rattus norvegicus [2] = test: Antiinflammatory activity in rat assessed as inhibition of carrageenan-induced paw edema at 50 mg/kg, po administered 1 hr prior challenge measured 3 hrs post challenge; format: functional
Summary of the method: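 Rats of 180-220 g, four per group, were given 50 mg/kg orally in 1% tragacanth vehicle 1 h before intraplantar injection of 0.05 mL of 1% carrageenan. Hind-paw edema was measured 3 h after injection and reported as percent inhibition (Winter method).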

[3] = Toxicity in po dosed mouse; format: organism-based; settings: in vivo
Summary of the method: (§1)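 Mice; LD50 derived by Horn's method. Amine compounds were tested as hydrochloride salts, with one exception given as the free base.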

Canis familiaris [4] = species: Canis familiaris; test: Toxicity in dog assessed as effect on emptying rate of stomach; format: organism-based, Canis lupus familiaris; settings: in vivo
[5] = Toxicity in ip dosed mouse; format: organism-based; settings: in vivo; summary of the method: as §1
Mus musculus [6] = test: Neurotoxicity in po dosed mouse; format: toxicity, organism-based; settings: in vivo
Summary of the method: (§2)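 Mice were assessed by a modified Irwin observational method.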

Rattus norvegicus [7] = species: Rattus norvegicus; test: Toxicity in rat assessed as effect on emptying rate of stomach; format: organism-based; settings: in vivo
Rattus norvegicus [8] = species: Rattus norvegicus; test: Toxicity in rat assessed as effects on gastrointestinal mucosa; format: organism-based, Intestinal mucosa; settings: in vivo
Mus musculus [9] = test: Neurotoxicity in ip dosed mouse; format: toxicity, organism-based; settings: in vivo; summary of the method: as §2
Canis familiaris [10] = species: Canis familiaris; test: Toxicity in dog assessed as effects on gastrointestinal mucosa; format: organism-based, Canis lupus familiaris, Intestinal mucosa; settings: in vivo

Compound	ED50 (Rattus norvegicus [1]) [mg/kg]	inhibition in vivo at 50 mg/kg (Rattus norvegicus [2]) [%]	also measured
CNCCOC(=O)CO/N=C(\C)c1ccc(Cl)cc1.Cl	26		
C/C(=N\OCC(=O)OCCNC1CCCCC1)c1ccc(Cl)cc1.Cl	26		
C/C(=N\OC(C)C(=O)O)c1ccc(Cl)cc1 (configuration not stated)	55		
C/C(=N/OCCO)c1ccc(Cl)s1		< 20	
C/C(=N/OCC(=O)O)c1ccc(Cl)s1		< 20	
CC(C)Cc1ccc(CC(=O)O)cc1 [IBUFENAC]	98		
C/C(=N\OCC(=O)O)c1ccc(Cl)cc1	28		
C/C(=N\OCC(=O)OCCN(C)C)c1ccc(Br)cc1	47		
C/C(=N\OCC(=O)O)c1ccc(O)cc1		< 20	
C/C(=N\OCCO)c1ccc(Cl)cc1	29		
C/C(=N\OCC(=O)O)c1ccc(N)cc1		20	
C/C(=N\OCC(=O)O)c1ccc(Cl)c(C)c1		20	
O=C(O)CO/N=C/c1cccc2ccccc12		< 20	
C/C(=N\OC(C)(C)C(=O)O)c1ccc(Cl)cc1	42		
C/C(=N\OCC(=O)O)c1ccc(C(C)(C)C)cc1		< 20	
C/C(=N\OCCOC(=O)C(C)(C)C)c1ccc(Cl)cc1	38		
O=C(O)CO/N=C1\CCc2cc(Cl)ccc21		< 20	
O=C(O)CO/N=C/c1ccc(Cl)cc1	45		
C/C(=N\OCC(=O)OCCN1CCOCC1)c1ccc(Cl)cc1.Cl	44		
C/C(=N\OCC(=O)O)c1ccc(C2CCCCC2)c(Cl)c1		< 20	
C/C(=N\OCC(=O)OCCN(C)C)c1ccc(Cl)c(Cl)c1	80		
CCOC(=O)CO/N=C(\C)c1ccc(Cl)cc1	32		
C/C(=N\OCCO)c1ccc(Cl)s1	60		

Compound	ED50 (Rattus norvegicus [1]) [mg/kg]	inhibition in vivo at 50 mg/kg (Rattus norvegicus [2]) [%]	also measured
C/C(=N\OCC(N)=O)c1ccc(Cl)cc1	24		
CC(C)=NOCC(=O)O		20	
COc1ccc(/C(C)=N/OCC(=O)O)cc1		< 20	
CC(=O)Nc1ccc(/C(C)=N/OCC(=O)O)cc1		< 20	
C/C(=N\OCC(=O)O)c1ccc(Cl)s1	34		
CC(C)Cc1ccc(C(C)C(=O)O)cc1 (configuration not stated) [IBUPROFEN]	25		
C/C(=N\OCC(=O)O)c1ccc(Cl)cc1Cl	120		
C/C(=N\OCC(=O)O)c1ccccc1Cl		< 20	
C/C(=N\OCC(=O)O)c1ccccc1O		< 20	
C/C(=N\OCC(C)O)c1ccc(Cl)cc1 (configuration not stated)		< 20	
OCCO/N=C\c1ccc(Cl)cc1		< 20	
CN(C)c1ccc(/C=N/OCC(=O)O)cc1		< 20	
C/C(=N\OCC(=O)OCCN(C)C)c1ccc(F)cc1		20	
C/C(=C\CCC(=O)O)c1ccc(Cl)cc1		< 20	
CCCOC(=O)CO/N=C(\C)c1ccc(Cl)cc1	14		
C/C(=N\NCC(=O)O)c1ccc(C2CCCCC2)c(Cl)c1		< 20	
C/C(=N\OCC(=O)O)c1ccc(N(C)C)cc1		< 20	
C/C(=N\OCCCC(=O)O)c1ccc(Cl)cc1	58		
C/C(=N\OCC(=O)O)c1ccc(Cl)c(Cl)c1	65		
C/C(=N\OCC(=O)O)c1ccc(C#N)cc1		< 20	
C/C(=N\OCC(=O)OCC(C)(C)N(C)C)c1ccc(Cl)cc1.Cl	27		
C/C(=N\OCC(=O)O)c1ccc(C2CC2)cc1		< 20	
C/C(=N\OCC(N)=O)c1ccc(Cl)c(Cl)c1	55		

Compound	ED50 (Rattus norvegicus [1]) [mg/kg]	inhibition in vivo at 50 mg/kg (Rattus norvegicus [2]) [%]	also measured
C/C(=N\OCC(=O)O)c1ccc(CC2CCCCC2)cc1		< 20	
COC(=O)CO/N=C(\C)c1ccc(Cl)cc1	24		
O=C(O)CO/N=C/c1ccc(Br)cc1	46		
CNC(=O)CO/N=C(\C)c1ccc(Cl)cc1	70		
C/C(=N\OCCCCO)c1ccc(Cl)cc1		< 20	
C/C(=N\OCC(=O)O)c1ccc(C(F)(F)F)cc1	120		
C/C(=N\OCC(=O)OCCN(C)C)c1ccc(Cl)cc1 [CLOXIMATE]	34		LD50 [3]: > 1000 mg/kg; Activity (Canis familiaris [4]): Non-toxic; LD50 [5]: > 320 mg/kg; ED50 (Mus musculus [6]): > 1000 mg/kg; Activity (Rattus norvegicus [7]): Non-toxic; Activity (Rattus norvegicus [8]): Non-toxic; ED50 (Mus musculus [9]): > 320 mg/kg; Activity (Canis familiaris [10]): Non-toxic
O=C(O)CO/N=C/c1ccccc1Cl		< 20	
O=C(O)CN/N=C/c1ccc(Cl)cc1	25		
C/C(=N\OCC(=O)OCCCCCCN(C)C)c1ccc(Cl)cc1	66		
CSc1ccc(/C(C)=N/OCC(=O)O)cc1		< 20	
C/C(=N\OCC(=O)O)c1c[nH]c2ccccc12		< 20	
C/C(=N\OCC(=O)O)c1ccc(S(C)(=O)=O)cc1		20	
C/C(=N\OCC(=O)O)c1cccc(Cl)c1		20	
CCCCC/C(=N\OCC(=O)O)c1ccc(Cl)cc1		< 20	
C/C(=N\OCC(N)=O)c1ccc(F)cc1		20	
C/C(=N\OCCCCCC(=O)O)c1ccc(Cl)cc1	92		
C/C(=N\OCC(=O)O)c1cccc2ccccc12		20	
C/C(=N\OCC(=O)O)c1ccc(F)c(N)c1		20	
O=C(O)CON=C1CCCCC1		< 20	
C/C(=N\NCC(=O)O)c1ccc(Cl)cc1	22		
C/C(=N\OCCC(=O)O)c1ccc(Cl)cc1	80		
OCCO/N=C/c1ccc(Cl)cc1	90		

Compound	ED50 (Rattus norvegicus [1]) [mg/kg]	inhibition in vivo at 50 mg/kg (Rattus norvegicus [2]) [%]	also measured
CC/C(=N\OCC(=O)O)c1ccc(Cl)cc1		< 20	
CC(=O)OCCO/N=C(\C)c1ccc(Cl)cc1	43		
C/C(=N\OCC(=O)N(C)C)c1ccc(Cl)cc1	120		
C/C(=C\CC(=O)O)c1ccc(Cl)cc1	70		
O=C(O)CO/N=C\c1ccc(Cl)s1		< 20	
C/C(=N\OCC(=O)O)c1ccccc1		< 20	
C/C(=N\OCC(=O)O)c1ccc(C)cc1		20	
CCCCC1C(=O)N(c2ccccc2)N(c2ccccc2)C1=O [PHENYLBUTAZONE]	34		
O=C(O)CO/N=C/c1ccc([N+](=O)[O-])cc1		< 20	
C/C(=N\OCC(=O)O)c1ccc([N+](=O)[O-])cc1		< 20	
C/C(=N\OCC(=O)OCCN1CCN(C)CC1)c1ccc(Cl)cc1.Cl	54		
C/C(=N\OCC(=O)OC(C)C)c1ccc(Cl)cc1	50		
C/C(=N\OCC(=O)O)c1ccc(Br)cc1	27		
C/C(=N\OCC(N)=O)c1ccc(Br)cc1	62		
O=C(O)C#Cc1ccc(Cl)cc1		< 20	
C/C(=N\OCC(N)=O)c1ccccc1		< 20	
C/C(=N\OCC(=O)O)c1ccc(F)cc1	85		
COC(=O)CO/N=C(\C)c1ccc(Br)cc1	14		
C/C(=N\OCC(=O)O)c1ccccc1C(=O)O		< 20	
COC(=O)OCCO/N=C(\C)c1ccc(Cl)cc1	33		
